Experimental data: ChEMBL document CHEMBL1649483, “Molecular analysis of the gyrA and gyrB quinolone resistance-determining regions of fluoroquinolone-resistant Clostridium difficile mutants selected in vitro” (2009)
Converted amounts (≈) assume the structure as drawn.

Assays:
Type in all cases: functional
Clostridioides difficile [1] = experiment: Antimicrobial activity against Clostridium difficile A422g harboring GyrA Asp81Asn mutant gene selected after 8 ug/ml of moxifloxacin by Etest method
Summary of the method: (§1)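 Stable in vitro-selected mutant tested for gatifloxacin susceptibility by Etest, per the manufacturer's instructions, with an 8 μg/ml breakpoint. For selection, the parent was grown in antibiotic-free brain heart infusion (BHI) for 24 h at 35°C under anaerobic conditions. […] Later steps used double the MIC. Stability was confirmed by three subcultures.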

Clostridioides difficile [2] = experiment: Antimicrobial activity against Clostridium difficile A422i harboring GyrA Asp81Asn mutant gene selected after 8 ug/ml of moxifloxacin by Etest method; summary of the method: as §1
Clostridioides difficile [3] = experiment: Antimicrobial activity against Clostridium difficile 630a selected after 2 ug/ml of moxifloxacin by Etest method; summary of the method: as §1
Clostridioides difficile [4] = experiment: Antimicrobial activity against Clostridium difficile 630b selected after 2 ug/ml of moxifloxacin by Etest method; summary of the method: as §1
Clostridioides difficile [5] = experiment: Antimicrobial activity against Clostridium difficile 630e selected after 4 ug/ml of moxifloxacin by Etest method; summary of the method: as §1
Clostridioides difficile [6] = experiment: Antimicrobial activity against Clostridium difficile 630h harboring GyrB […] mutant gene selected after 8 ug/ml of moxifloxacin by Etest method; summary of the method: as §1
Clostridioides difficile [7] = experiment: Antimicrobial activity against Clostridium difficile 630i harboring GyrB […] mutant gene selected after 8 ug/ml of moxifloxacin by Etest method; summary of the method: as §1
Clostridioides difficile [8] = experiment: Antimicrobial activity against Clostridium difficile BI2b harboring GyrB Arg447Lys mutant gene selected after 2 ug/ml of moxifloxacin by Etest method; summary of the method: as §1
Clostridioides difficile [9] = experiment: Antimicrobial activity against Clostridium difficile BI2d harboring GyrB Arg447Lys and Asp426Asn mutant gene selected after 32 ug/ml of moxifloxacin by Etest method; summary of the method: as §1
Clostridioides difficile [10] = experiment: Antimicrobial activity against Clostridium difficile BI2e harboring GyrB Arg447Lys and Asp426Asn mutant gene selected after 32 ug/ml of moxifloxacin by Etest method; summary of the method: as §1
Clostridioides difficile [11] = experiment: Antimicrobial activity against Clostridium difficile C253A selected after 4 ug/ml of levofloxacin by Etest method; summary of the method: as §1
Clostridioides difficile [12] = experiment: Antimicrobial activity against Clostridium difficile C253B selected after 4 ug/ml of levofloxacin by Etest method
Clostridioides difficile [13] = experiment: Antimicrobial activity against Clostridium difficile CD5F harboring GyrB Ser416Ala mutant gene selected after 8 ug/ml of levofloxacin by Etest method
Clostridioides difficile [14] = experiment: Antimicrobial activity against Clostridium difficile A422B selected after 4 ug/ml of levofloxacin by Etest method; summary of the method: as §1
Clostridioides difficile [15] = experiment: Antimicrobial activity against Clostridium difficile A422H harboring GyrA Thr82Ile and GyrB Leu451Phe mutant genes selected after 8 ug/ml of levofloxacin by Etest method; summary of the method: as §1
Clostridioides difficile [16] = experiment: Antimicrobial activity against Clostridium difficile 630B selected after 4 ug/ml of levofloxacin by Etest method; summary of the method: as §1
Clostridioides difficile [17] = experiment: Antimicrobial activity against Clostridium difficile 630C selected after 4 ug/ml of levofloxacin by Etest method; summary of the method: as §1
Clostridioides difficile [18] = experiment: Antimicrobial activity against Clostridium difficile BI2B selected after 4 ug/ml of levofloxacin by Etest method; summary of the method: as §1
Clostridioides difficile [19] = experiment: Antimicrobial activity against Clostridium difficile BI2C selected after 4 ug/ml of levofloxacin by Etest method; summary of the method: as §1
Clostridioides difficile [20] = experiment: Antimicrobial activity against Clostridium difficile BI2F harboring GyrB Glu466Lys mutant gene selected after 8 ug/ml of levofloxacin by Etest method; summary of the method: as §1
Clostridioides difficile [21] = experiment: Antimicrobial activity against Clostridium difficile CD25 expressing tcdA, tcdB gene and GyrB Ser416Ala mutant gene by Etest method
Clostridioides difficile [22] = experiment: Antimicrobial activity against Clostridium difficile C253b selected after 2 ug/ml of moxifloxacin by Etest method
Clostridioides difficile [23] = experiment: Antimicrobial activity against Clostridium difficile C253g harboring GyrA Ala118Ser mutant gene selected after 8 ug/ml of moxifloxacin by Etest method
Clostridioides difficile [24] = experiment: Antimicrobial activity against Clostridium difficile CD5e harboring GyrB Ser416Ala mutant gene selected after 4 ug/ml of moxifloxacin by Etest method
Clostridioides difficile [25] = experiment: Antimicrobial activity against Clostridium difficile A422b selected after 2 ug/ml of moxifloxacin by Etest method; summary of the method: as §1
Clostridioides difficile [26] = experiment: Antimicrobial activity against Clostridium difficile A422f selected after 4 ug/ml of moxifloxacin by Etest method; summary of the method: as §1
Clostridioides difficile [27] = experiment: Antimicrobial activity against Clostridium difficile A422h harboring GyrA Asp81Asn mutant gene selected after 8 ug/ml of moxifloxacin by agar dilution method
Clostridioides difficile [28] = experiment: Antimicrobial activity against Clostridium difficile 630e selected after 4 ug/ml of moxifloxacin by agar dilution method
Clostridioides difficile [29] = experiment: Antimicrobial activity against Clostridium difficile 630f selected after 4 ug/ml of moxifloxacin by agar dilution method
Clostridioides difficile [30] = experiment: Antimicrobial activity against Clostridium difficile 630g harboring GyrB […] mutant gene selected after 8 ug/ml of moxifloxacin by agar dilution method
Clostridioides difficile [31] = experiment: Antimicrobial activity against Clostridium difficile 630i harboring GyrB […] mutant gene selected after 8 ug/ml of moxifloxacin by agar dilution method
Clostridioides difficile [32] = experiment: Antimicrobial activity against Clostridium difficile BI2e harboring GyrB Arg447Lys and Asp426Asn mutant gene selected after 32 ug/ml of moxifloxacin by agar dilution method
Clostridioides difficile [33] = experiment: Antimicrobial activity against Clostridium difficile CD5A harboring GyrB Ser416Ala mutant gene selected after 4 ug/ml of levofloxacin by agar dilution method
Clostridioides difficile [34] = experiment: Antimicrobial activity against Clostridium difficile CD5E harboring GyrB Ser416Ala mutant gene selected after 8 ug/ml of levofloxacin by agar dilution method
Clostridioides difficile [35] = experiment: Antimicrobial activity against Clostridium difficile A422 expressing tcdA and tcdB gene by agar dilution method
Clostridioides difficile [36] = experiment: Antimicrobial activity against Clostridium difficile A422G harboring GyrA Thr82Ile and GyrB Leu451Phe mutant genes selected after 8 ug/ml of levofloxacin by agar dilution method
Clostridioides difficile [37] = experiment: Antimicrobial activity against Clostridium difficile A422H harboring GyrA Thr82Ile and GyrB Leu451Phe mutant genes selected after 8 ug/ml of levofloxacin by agar dilution method
Clostridioides difficile [38] = experiment: Antimicrobial activity against Clostridium difficile 630A selected after 4 ug/ml of levofloxacin by agar dilution method
Clostridioides difficile [39] = experiment: Antimicrobial activity against Clostridium difficile 630B selected after 4 ug/ml of levofloxacin by agar dilution method
Clostridioides difficile [40] = experiment: Antimicrobial activity against Clostridium difficile 630C selected after 4 ug/ml of levofloxacin by agar dilution method
Clostridioides difficile [41] = experiment: Antimicrobial activity against Clostridium difficile BI2A selected after 4 ug/ml of levofloxacin by agar dilution method
Clostridioides difficile [42] = experiment: Antimicrobial activity against Clostridium difficile C253i harboring GyrA Ala118Ser mutant gene selected after 8 ug/ml of moxifloxacin by agar dilution method
Clostridioides difficile [43] = experiment: Antimicrobial activity against Clostridium difficile CD5a harboring GyrB Ser416Ala mutant gene selected after 2 ug/ml of moxifloxacin by agar dilution method

COc1c(N2CCNC(C)C2)c(F)cc2c(=O)c(C(=O)O)cn(C3CC3)c12 (stereo not drawn) [GATIFLOXACIN]
MIC (Clostridioides difficile [1]): ≥ 32 µg/mL | MIC (Clostridioides difficile [2]): ≥ 32 µg/mL | MIC (Clostridioides difficile [3]): 0.75 µg/mL | MIC (Clostridioides difficile [4]): 0.75 µg/mL | MIC (Clostridioides difficile [5]): 2 µg/mL | MIC (Clostridioides difficile [6]): ≥ 32 µg/mL | MIC (Clostridioides difficile [7]): ≥ 32 µg/mL | MIC (Clostridioides difficile [8]): 1.5 µg/mL | MIC (Clostridioides difficile [9]): 6 µg/mL | MIC (Clostridioides difficile [10]): 6 µg/mL | MIC (Clostridioides difficile [11]): 0.5 µg/mL | MIC (Clostridioides difficile [12]): 0.5 µg/mL | MIC (Clostridioides difficile [13]): 2 µg/mL | MIC (Clostridioides difficile [14]): 1 µg/mL | MIC (Clostridioides difficile [15]): ≥ 32 µg/mL | MIC (Clostridioides difficile [16]): 0.75 µg/mL | MIC (Clostridioides difficile [17]): 0.75 µg/mL | MIC (Clostridioides difficile [18]): 2 µg/mL | MIC (Clostridioides difficile [19]): 2 µg/mL | MIC (Clostridioides difficile [20]): ≥ 32 µg/mL | MIC (Clostridioides difficile [21]): 0.5 µg/mL (≈ 1.33 µM) | MIC (Clostridioides difficile [22]): 1 µg/mL | MIC (Clostridioides difficile [23]): 8 µg/mL | MIC (Clostridioides difficile [24]): 0.75 µg/mL | MIC (Clostridioides difficile [25]): 1.5 µg/mL | MIC (Clostridioides difficile [26]): 1.5 µg/mL

C[C@H]1COc2c(N3CCN(C)CC3)c(F)cc3c(=O)c(C(=O)O)cn1c23.C[C@H]1COc2c(N3CCN(C)CC3)c(F)cc3c(=O)c(C(=O)O)cn1c23.O [LEVOFLOXACIN]
MIC (Clostridioides difficile [27]): 64 µg/mL | MIC (Clostridioides difficile [28]): 4 µg/mL | MIC (Clostridioides difficile [29]): 4 µg/mL | MIC (Clostridioides difficile [30]): 64 µg/mL | MIC (Clostridioides difficile [31]): 64 µg/mL | MIC (Clostridioides difficile [32]): 64 µg/mL | MIC (Clostridioides difficile [33]): 1 µg/mL | MIC (Clostridioides difficile [34]): 2 µg/mL | MIC (Clostridioides difficile [35]): 2 µg/mL | MIC (Clostridioides difficile [36]): 64 µg/mL | MIC (Clostridioides difficile [37]): 64 µg/mL | MIC (Clostridioides difficile [38]): 1 µg/mL | MIC (Clostridioides difficile [39]): 1 µg/mL | MIC (Clostridioides difficile [40]): 1 µg/mL | MIC (Clostridioides difficile [41]): 1 µg/mL | MIC (Clostridioides difficile [42]): 64 µg/mL | MIC (Clostridioides difficile [43]): 2 µg/mL
